According to ChEMBL document CHEMBL1126839, “Imidazol-1-yl and pyridin-3-yl derivatives of 4-phenyl-1,4-dihydropyridines combining Ca2+ antagonism and thromboxane A2 synthase inhibition” (J Med Chem, 1993):
pIC50: −log10 of the molar value.

Legend:
Thromboxane-A synthase = target: T1, Thromboxane-A synthase (Rattus norvegicus, UniProt P49430); test: In vitro inhibition of thromboxane B2 production in rat whole blood.; type: functional, tissue-based
T1 sequence (P49430 whole entry): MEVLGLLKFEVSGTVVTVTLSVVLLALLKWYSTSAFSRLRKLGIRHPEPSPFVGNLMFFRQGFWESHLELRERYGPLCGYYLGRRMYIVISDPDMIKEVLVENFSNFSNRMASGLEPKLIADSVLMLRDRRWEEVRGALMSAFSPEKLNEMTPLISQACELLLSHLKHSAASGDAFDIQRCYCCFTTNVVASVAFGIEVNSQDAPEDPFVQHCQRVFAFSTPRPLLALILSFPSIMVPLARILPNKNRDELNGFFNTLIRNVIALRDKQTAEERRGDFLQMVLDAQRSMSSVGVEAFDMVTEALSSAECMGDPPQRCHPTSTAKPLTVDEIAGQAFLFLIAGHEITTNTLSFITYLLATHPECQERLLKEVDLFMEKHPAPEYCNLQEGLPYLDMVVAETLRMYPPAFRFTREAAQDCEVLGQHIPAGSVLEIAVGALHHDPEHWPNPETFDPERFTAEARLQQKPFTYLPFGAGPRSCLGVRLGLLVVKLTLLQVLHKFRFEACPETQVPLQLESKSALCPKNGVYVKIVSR

Cavia porcellus [1] = organism: Cavia porcellus; test: Inhibition of K+ induced contractions of the isolated guinea pig ileum.; type: functional
Cavia porcellus [2] = organism: Cavia porcellus; test: Tested for [Ca2+] antagonism in guinea pig ileum; type: functional
Method in brief: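 Screening preparation under 1 g tension; isometric contractions to 60 mM KCl elicited at 15-min intervals without and with increasing compound concentrations. IC50 (concentration inhibiting the KCl response by 50%) from least-squares regression.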

Cavia porcellus [3] = organism: Cavia porcellus; test: Tested for [Ca2+] antagonism in guinea pig right ventricle; type: functional; conditions: Heart right ventricle
Method in brief: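 Male guinea pig (0.5–0.8 kg) right ventricular strips (10 × 2 mm) in oxygenated Tyrode at 29 °C, 1 g preload. Electrically paced (3 ms, 2 Hz) for 60 min, depolarized with 22 mM KCl, then contractility restored with 10 μM histamine at 0.2 Hz pacing. Isometric contraction recorded; IC50 from computerized regression analysis.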

Oryctolagus cuniculus = organism: Oryctolagus cuniculus; test: Tested for [Ca2+] antagonism in rabbit renal artery; type: functional
Method in brief: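 Isolated renal artery under 1 g tension; isometric contractions to 60 mM KCl repeated at 30 min intervals without and with increasing concentrations of test compound or nifedipine as reference. IC50 from the concentration–response.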

Cavia porcellus [4] = organism: Cavia porcellus; test: Tested for [Ca2+] antagonism in guinea pig atria; type: functional
Method in brief: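 Male guinea pig (0.5–0.8 kg) spontaneously beating atria in oxygenated (95% O2/5% CO2) Locke solution at 37 °C under 1 g preload, rested 60 min. Compounds added cumulatively with 30 min contact per concentration. Isometric contraction recorded; IC25 from computerized regression analysis.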

Compound | pIC50 (Thromboxane-A synthase) | pIC50 (Cavia porcellus [1]) | pIC50 (Cavia porcellus [2]) | pIC50 (Cavia porcellus [3]) | pIC50 (Oryctolagus cuniculus) | IC25 (Cavia porcellus [4]) [µM]
CCO/C(O)=C1\C(C)=NC(C)=C(C(=O)O)C1c1cccc(-n2ccnc2)c1 (centres undefined) | < 6.00 | 5.71 | – | – | – | –
CCOC(=O)C1=C(C)N=C(C)/C(=C(/O)OCC)C1c1cccc(-c2cccnc2)c1 (centres undefined) | 6.55 | 7.00 | – | – | – | –
CCOC(=O)C1=C(C)N=C(C)/C(=C(/O)OCC)C1c1ccccc1-n1ccnc1 (centres undefined) | < 6.00 | 6.34 | – | – | – | –
COC(=O)C1=C(C)NC(C)=C(C(=O)OC)C1c1ccccc1[N+](=O)[O-] [NIFEDIPINE] | < 5.00 | 8.40 | 8.33 | 7.24 | 8.16 | 0.0315
CCO/C(O)=C1\C(COC)=NC(C)=C(C(=O)OC)C1c1cccc(-n2ccnc2)c1 (centres undefined) | 6.40 | 5.71 | – | – | – | –
CCOC(=O)c1c(C)nc(C)c(C(=O)OCC)c1-c1cccc(-n2ccnc2)c1 | < 6.00 | < 5.00 | – | – | – | –
COC(=O)C1=C(C)N=C(C)/C(=C(/O)OC)C1c1cccc(-n2ccnc2)c1 (centres undefined) | 6.57 | 6.07 | – | – | – | –
CC1=NC(C)=C(C(=O)OCC(C)C)C(c2cccc(-c3cccnc3)c2)/C1=C(\O)OCC(C)C (centres undefined) | < 6.00 | 5.82 | – | – | – | –
CO/C(O)=C1\C(C)=NC(C)=C(C(C)=O)C1c1cccc(-n2ccnc2)c1 (centres undefined) | 6.59 | < 5.00 | – | – | – | –
CCOC(=O)C1=C(CC)N=C(CC)/C(=C(/O)OCC)C1c1cccc(-n2ccnc2)c1 (centres undefined) | < 6.00 | 6.01 | – | – | – | –
CCO/C(O)=C1\C(C)=NC(C)=C(C(=O)OCCN(C)Cc2ccccc2)C1c1cccc(-n2ccnc2)c1 (centres undefined) | 6.66 | 7.30 | – | – | – | –
CCOC(=O)C1=C(C)N(C)C(C)=C(C(=O)OCC)C1c1cccc(-n2ccnc2)c1 | 6.19 | 5.05 | – | – | – | –
CCO/C(O)=C1\C(C)=NC(C)=C(C(=O)OC)C1c1cccc(-n2ccnc2)c1 (centres undefined) | 6.62 | 6.59 | – | – | – | –
CCOC(=O)C1=C(C)N=C(C)/C(=C(/O)OCC)C1c1ccc(-n2ccnc2)cc1 (centres undefined) | < 6.00 | 4.64 | – | – | – | –
CCOC(=O)C1=C(C)N=C(C)/C(=C(/O)OCC)C1c1cccc(Cn2ccnc2)c1 (centres undefined) | 6.14 | 5.78 | – | – | – | –
CCO/C(O)=C1\C(COCCN)=NC(C)=C(C(=O)OC)C1c1cccc(-n2ccnc2)c1 (centres undefined) | 6.52 | 5.63 | – | – | – | –
CCOC(=O)C1=C(C)N=C(C)/C(=C(/O)OCC)C1c1cccc(-n2ccnc2)c1 (centres undefined) | 6.77 | 7.22 | 7.21 | 5.67 | 6.95 | 0.0942
CCO/C(O)=C1\C(C)=NC(C)=C(C(=O)OCCN(C)Cc2ccccc2)C1c1cccc(-c2cccnc2)c1 (centres undefined) | < 6.00 | 7.22 | – | – | – | –
